Source: ChEMBL document CHEMBL1127474, “Synthesis and antifungal activity of novel cationic pneumocandin B(o) derivatives” (J Med Chem, 1994)
≈ marks a conversion by molar mass, not a printed value. *1 amine or outer side, *2 acyl side, *3 side chain or, on linkers, in order; H or OH if unused. Where a SMILES comes first, the peptide text is derived from it. Bridges are numbered along the chain shown (N, C = ends). [ ]: non-standard residue; d: D form. The star is where a group is joined. Orn(4R-OH,5R-OH) = O=C([C@H](C[C@@H](O)[C@@H](O)N[*:3])N[*:1])[*:2]; hTyr(3S-OH,4S-OH) = N[C@H](C(=O)O)[C@H](O)[C@@H](O)c1ccc(O)cc1; Gln(3R-OH) = NC(=O)C[C@@H](O)[C@H](N)C(=O)O; Orn(3R-OH) = NCC[C@@H](O)[C@H](N)C(=O)O; Pro(3S-OH) = O=C(O)[C@H]1NCC[C@@H]1O; Hyp = O=C(O)[C@@H]1C[C@@H](O)CN1; X1 = CCC(C)CC(C)CCCCCCCCC(=O)*

Experiments:
Assay type in all cases: functional
Candida albicans [1] = assay: In vitro concentration causing 50% inhibition of beta-(1,3)-D-glucan synthesis in a Candida albicans (MY 1208) membrane assay
Mus musculus [2] = assay: In vivo dose administered ip bid on days 0-4 which increases the 28-day survival rate of Aspergillus fumigatus by 50%; conditions: 672 h
Summary of the method: (§1)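 DBA/2 mice with disseminated A. fumigatus (MF5668) infection; compound given ip twice daily on days 0–4. Survival followed for 28 days; ED50 taken as the dose that raises the 28-day survival rate by 50%.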

Kluyveromyces marxianus = assay: In vitro minimum fungicidal concentration (MFC) against Candida pseudotropicalis (MY 2099)
Summary of the method: (§2)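 Whole-cell broth microdilution assay against reference and clinical Candida isolates; the MFC is the median of at least four duplicate determinations.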

Candida albicans [3] = assay: In vitro minimum fungicidal concentration (MFC) against Candida albicans (MY 1055); summary of the method: as §2
Candida parapsilosis = assay: In vitro minimum fungicidal concentration (MFC) against Candida parapsilosis (MY 1010); conditions: Lodderomyces parapsilosis; summary of the method: as §2
Candida tropicalis = assay: In vitro minimum fungicidal concentration (MFC) against Candida tropicalis (MY 1012); summary of the method: as §2
Mus musculus [4] = assay: In vivo minimum dose administered intraperitoneally b.i.d. which decreases Candida albicans (MY 1055) colony forming units by 99.9% in target organ kidney assay
Summary of the method: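 Target organ kidney assay in congenitally immunodeficient DBA/2 mice infected with C. albicans MY1055 and dosed ip twice daily. Kidney CFU/g is compared with untreated controls, and ED99.9 is the lowest dose giving a 99.9% reduction.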

Rattus norvegicus = assay: In vivo minimum dose administered subcutaneously b.i.d. which decreases the lung cyst count by 90% using PCP model in dexamethasone-immunosuppressed rats
Summary of the method: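 Acute Pneumocystis carinii pneumonia model in dexamethasone-immunosuppressed Sprague-Dawley rats dosed sc twice daily for 4 days. Lung cyst counts are compared with untreated controls, and ED90 is the lowest dose giving a 90% reduction.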

Candida albicans [5] = assay: In vitro minimum fungicidal concentration (MFC) against Candida albicans (MY 1208); conditions: in the assay text read “MY 1028” for “MY 1208”; summary of the method: as §2
Mus musculus [6] = assay: In vivo dose administered intraperitoneally bid on days 0-4 which increases the 28-day survival rate of Aspergillus fumigatus by 50%; conditions: ip, 672 h; summary of the method: as §1

Compound | IC50 (Candida albicans [1]) [nM] | ED50 (Mus musculus [2]) [mg/kg] | MFC (Kluyveromyces marxianus) [µg/mL] | MFC (Candida albicans [3]) [µg/mL] | MFC (Candida parapsilosis) [µg/mL] | MFC (Candida tropicalis) [µg/mL] | ED99.9 (Mus musculus [4]) [mg/kg] | ED90 (Rattus norvegicus) [mg/kg] | MFC (Candida albicans [5]) [µg/mL] | ED50 (Mus musculus [6]) [mg/kg]
CCC(C)CC(C)CCCCCCCCC(=O)N[C@H]1C[C@@H](O)[C@@H](OCCN)NC(=O)[C@@H]2[C@@H](O)CCN2C(=O)[C@H]([C@H](O)CCN)NC(=O)[C@H]([C@H](O)[C@@H](O)c2ccc(O)cc2)NC(=O)[C@@H]2C[C@@H](O)CN2C(=O)[C@H]([C@@H](C)O)NC1=O (stereo not given in full) | 1 | 0.03 | < 0.06 | 0.125 (≈ 0.114 µM) | 0.125 (≈ 0.114 µM) | < 0.06 | 0.09 | 0.019 | < 0.06 | –
CCC(C)CC(C)CCCCCCCCC(=O)N[C@H]1C[C@@H](O)[C@@H](OCCN)NC(=O)[C@@H]2[C@@H](O)CCN2C(=O)[C@H]([C@H](O)CC(N)=O)NC(=O)[C@H]([C@H](O)[C@@H](O)c2ccc(O)cc2)NC(=O)[C@@H]2C[C@@H](O)CN2C(=O)[C@H]([C@@H](C)O)NC1=O (stereo not given in full) | 11 | 0.06 | 1 (≈ 0.902 µM) | 0.125 (≈ 0.113 µM) | 1 (≈ 0.902 µM) | 0.25 (≈ 0.226 µM) | 0.78 | 0.037 | 0.125 (≈ 0.113 µM) | –
CCC(C)CC(C)CCCCCCCCC(=O)N[C@H]1C[C@@H](O)[C@@H](O)NC(=O)[C@@H]2[C@@H](O)CCN2C(=O)[C@H]([C@H](O)CC(N)=O)NC(=O)[C@H]([C@H](O)[C@@H](O)c2ccc(O)cc2)NC(=O)[C@@H]2C[C@@H](O)CN2C(=O)[C@H]([C@@H](C)O)NC1=O (stereo partly drawn) (X1-[Orn(4R-OH,5R-OH)]T[Hyp][hTyr(3S-OH,4S-OH)][Gln(3R-OH)][Pro(3S-OH)]; lactam 1-C) | – | – | 1 (≈ 0.939 µM) | 0.5 (≈ 0.469 µM) | 2 (≈ 1.88 µM) | 0.125 (≈ 0.117 µM) | 6 | 0.15 | 0.25 (≈ 0.235 µM) | > 20
CCC(C)CC(C)CCCCCCCCC(=O)N[C@H]1C[C@@H](O)[C@@H](O)NC(=O)[C@@H]2[C@@H](O)CCN2C(=O)[C@H]([C@H](O)CCN)NC(=O)[C@H]([C@H](O)[C@@H](O)c2ccc(O)cc2)NC(=O)[C@@H]2C[C@@H](O)CN2C(=O)[C@H]([C@@H](C)O)NC1=O (stereo partly drawn) (X1-[Orn(4R-OH,5R-OH)]T[Hyp][hTyr(3S-OH,4S-OH)][Orn(3R-OH)][Pro(3S-OH)]; lactam 1-C) | 10 | > 20 | 0.125 (≈ 0.119 µM) | < 0.06 | 0.125 (≈ 0.119 µM) | < 0.06 | 0.375 | 0.037 | < 0.06 | –
